The structures appear in SMILES notation.

The data set can be described thus: Toxicity liver stage against HepG2, at 10uM. Also noted: test concentration 10 uM, cell line HepG2-A16-CD81EGFP. The format is cell-based. The conditions noted are these: human, HepG2-A16-CD81EGFP cells; read-out: INHIBITION
In short, it runs like this: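 Uninfected HepG2-A16-CD81EGFP cells, 3 × 10^3 per well, 1536-well, plated on prespotted compound at 10 μM final, parasite-free screening media added to match infected plates; puromycin 10 μM positive, DMSO 0.5% negative; run in parallel with 48 h PbLuc assay at 37 °C, 5% CO2; viability by CellTiter-Glo luminescence, normalized to controls.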
Turning to `Cc1ccc(C(=O)N(C)CC(=O)NCC(F)(F)F)cn1`, the cytotoxicity at 10 µM is -4.46%. Consider `CC(C)NC(=O)N1CCN2C(=O)N(Cc3ccc(F)cc3)C[C@H]2C1`, for which the cytotoxicity at 10 µM turned out to be 0.88%. In the case of `CO[C@@H]1CN(c2ccccc2)S(=O)(=O)[C@@]12CCN(Cc1cncs1)C2` it was 5.63%; in that of `CO[C@H]1CN(c2ccccc2)S(=O)(=O)[C@@]12CCN(Cc1ccccc1)C2`, -4.86%; in that of `O=C(NCC1CCCCC1)c1nnn(-c2ccc(Br)cc2)n1`, -0.895%. On to `COC1(CNS(=O)(=O)c2ccccc2Br)CCSC1` (stereo not given), for which the cytotoxicity at 10 µM is -8.26%. Regarding `Cn1cnnc1S(=O)(=O)C1CCN(C(=O)c2cccs2)CC1`, the cytotoxicity at 10 µM stood at 6.03%. The same measure for `CCn1ncc2c1C(COC)CN(Cc1ccc(OC)cc1)C2` (stereo not given): 11.4%; for `Cc1nc(CN2C[C@@H]3OCCN(c4ncc(F)cn4)[C@@H]3C2)cs1`: -8.52%; for `CN(C)C(=O)N1Cc2nnn(C)c2C(COCC2CC2)C1` (stereo not given): -10.7%.

Take `CN1CCc2c1nc1c(c2N)CCC1`: the cytotoxicity at 10 µM was 0.0371%. `Cc1nn(C)c2c(NCc3ccccn3)ncnc12`: the cytotoxicity at 10 µM is -5.2%. The same measure for `O=S(=O)(c1ccc(F)c(F)c1)n1cc(Cl)cn1`: 4.66%.

In the case of `CNC(=O)c1sc2ccccc2c1CC1CCCCN1Cc1ncc[nH]1` (stereo not given), the cytotoxicity at 10 µM is 2.35%. In the case of `N#CCCN1CCN(S(=O)(=O)c2ccc(Cl)s2)CC1` it was 14.7%; in that of `Cc1cc(C)c(S(N)(=O)=O)cc1C(=O)NCCN1CCCCC1`, -5.52%. As to `CN(C(=O)OC(C)(C)C)C1CCN(C(=O)c2cc(Cl)c[nH]2)C1` (stereo not given), the cytotoxicity at 10 µM was 2.5%.

With `Cc1ccc(C(=O)NCc2cc(F)ccc2N2CCCN(C)CC2)o1`, the cytotoxicity at 10 µM is -9.7%. With `CN(C)CCN(C)S(=O)(=O)Cc1ccc(Br)cc1`, the cytotoxicity at 10 µM amounted to 0.936%.

With `COc1cc(NC2CCCN(c3ncccc3C#N)C2)cc(OC)c1` (stereo not given), the cytotoxicity at 10 µM was -9.25%. `CC(C(=O)N1CCN(C(=O)c2ccc(F)cc2F)CC1)n1ccnc1` (stereo not given): the cytotoxicity at 10 µM worked out at 1.63%. In the case of `Cc1ccc(C(=O)N2CCN(C(=O)C(C)n3ccnc3)CC2)cc1F` (stereo not given) it was 3.72%; in that of `Cc1cc(C(=O)NC2=NCCS2)c(C)n1-c1ccccn1`, 6.25%; in that of `Cc1nn(CC(C)C)c(N(C)C)c1CNCCCNS(C)(=O)=O`, 1.73%. In the case of `CC(NC(=O)c1cccs1)C(=O)NS(=O)(=O)c1ccc(C#N)cc1` (stereo not given) it was 5.11%; in that of `Cc1noc(CCCNS(=O)(=O)N2CCCC2c2ccco2)n1` (stereo not given), -7.88%. As to `Cn1cccc1-c1nnc(C2(c3ccc4c(c3)OCO4)CCOCC2)o1`, the cytotoxicity at 10 µM turned out to be 20.3%. In the case of `CSCCN1C(=O)CC(C)(c2ccc(Br)cc2)C1=O` (stereo not given) it was -8.98%; in that of `CC(=O)c1ccc(Cl)c(Cl)c1OCC(=O)NCC(F)(F)F`, -1.2%; in that of `c1cnc(N2CCO[C@H]3CN(CC4CCCC4)C[C@H]32)cn1`, -101%.

For the molecule `O=C1N(c2ccsc2)CCC12CCCN(c1ccccn1)C2` (stereo not given), the cytotoxicity at 10 µM was -103%. Take `CC(=O)N1CCC2(CCN(CC3CCOC3)C2)CC1` (stereo not given): the cytotoxicity at 10 µM was -95%. With `O=C(c1cccnc1)N1C[C@@H]2CN(CCN3CCCC3)C(=O)[C@@H]2C1`, the cytotoxicity at 10 µM was -113%. Turning to `O=C(Cc1ccco1)N1C[C@H]2CCC[C@@]2(COc2cccnc2)C1`, the cytotoxicity at 10 µM was -109%. In the case of `O=C(C1=CCCC1)N1C[C@@H]2COC[C@]2(COCc2ccncc2)C1`, the cytotoxicity at 10 µM is -96.4%. The same measure for `CN(C)C(=O)NC1COC2(CCN(C(=O)Nc3ccccc3)CC2)C1` (stereo not given): 0.179%; for `O=C1CCC2(CCNCC2)CN1Cc1nnc2ccccn12`: -0.949%. In the case of `CS(=O)(=O)NC1CCN(CCOCc2ccccc2)CC1` it was 2.84%; in that of `Cc1cc(CNC(=O)c2cc(COc3cncc(Cl)c3)on2)n[nH]1`, 16.1%; in that of `CCN1CC(c2ccccc2)CC2(CCN(Cc3ncc[nH]3)CC2)C1` (stereo not given), 8.25%. With `CN(Cc1nc(Cc2cccc(C(F)(F)F)c2)no1)CC1CCCCO1` (stereo not given), the cytotoxicity at 10 µM amounted to 3.64%. In the case of `Cc1c[nH]c(CN2CCC3(CCCN(Cc4ccc(F)c(F)c4)C3)C2)n1` (stereo not given) it was -7.22%. As to `Cc1ccncc1C(=O)N1C[C@H]2CN(CC3CCC3)C[C@@]2(C(=O)O)C1`, the cytotoxicity at 10 µM is -5.73%. In the case of `CCCc1nc(N(C)CCc2noc(C(C)C)n2)c2cnn(C)c2n1` it was 3.86%; in that of `Cc1nccn1CCCN1CCCC(c2nccn2CC2CCC2)C1` (stereo not given), -13.7%; in that of `Cc1cc(NC(C)Cc2cccs2)n2nccc2n1` (stereo not given), 1.22%. Turning to `CN(C(=O)c1cccnc1)C1CCCN(CCc2ccccc2)C1` (stereo not given), the cytotoxicity at 10 µM was -3.59%. As to `Cc1cc(C)n(C2CCN(c3ncnc4c3CCNCC4)C2)n1` (stereo not given), the cytotoxicity at 10 µM was determined as 7.82%. With `Cc1c(Cl)cc(C(=O)NCCc2ncnn2C)cc1Cl`, the cytotoxicity at 10 µM came out at 6.07%.

For `CCN(Cc1ccc(C(C)C)cc1)C(=O)c1csc(CN(C)C)n1`, the cytotoxicity at 10 µM is -3.84%. In the case of `O=C(C1CNCCN1C(=O)CCc1cccnc1)N1CCOCC1` (stereo not given) it was 4.82%; in that of `Nc1nc(Cn2ccnc2-c2cc(CN3CCCC3)cs2)cs1`, 1.4%; in that of `CCN(Cc1cnc(NCc2ccccc2)nc1)C1CCS(=O)(=O)C1` (stereo not given), -15.3%. The same measure for `CCC(=O)N1CCC(n2cc(C(C)(C)O)nn2)CC1`: 3.92%. Consider `CN(Cc1ncc[nH]1)c1nc(-c2ccccn2)nc2c1CCNCC2`, for which the cytotoxicity at 10 µM is -0.796%. The same measure for `COc1cc(-c2cc(NC3CCCC3)nc3[nH]ccc23)nc(N)n1`: 10.2%; for `Cc1nn(C)c(C)c1CN(C(=O)c1cnc(O)cn1)C(C)C`: 2.62%; for `Cc1cc(C2CCCCN2C(=O)CN2CC3(CCNCC3)OC2=O)no1` (stereo not given): 8.69%. With `CCCc1nnc(N2CCC3(CC2)CN(C)C(=O)O3)o1`, the cytotoxicity at 10 µM was 2.64%. Regarding `Cc1nc(N2CCC(C(O)c3nccn3C)CC2)c2nc(C)oc2n1` (stereo not given), the cytotoxicity at 10 µM was -2.22%. The same measure for `CCCN(Cc1nccn1C)C(=O)c1cc(C)nc(C)n1`: 2.37%; for `COc1cc2c(cc1CNC(=O)C(C)n1ccnc1C(C)C)OCCO2` (stereo not given): -1.3%; for `Cc1cnn(C(C)C2CC2)c1NC(=O)c1ccco1` (stereo not given): -1.19%. `O=C(CCC(F)(F)F)N1CCN(Cc2ccncc2)[C@@H]2CS(=O)(=O)C[C@@H]21`: the cytotoxicity at 10 µM is -2.11%. The same measure for `COc1ccc(C(=O)C2CCCN(c3cc(C#N)ccn3)C2)cc1OC` (stereo not given): -0.312%; for `CCc1cc(C(F)(F)F)c2c(C)nn(CC(=O)O)c2n1`: 0.77%. Take `CC1CCCCN1c1nc2c(c(=O)[nH]1)CCN(Cc1cccnc1)C2` (stereo not given): the cytotoxicity at 10 µM was -6.15%. In the case of `CN(c1ccncn1)C1CC2(CCN(C(=O)c3cccs3)C2)C1` (stereo not given) it was -5.05%; in that of `CCc1ncc2c(n1)CN(Cc1nnc(Cc3ccccc3)o1)CC2`, -3.04%; in that of `Cc1cn2c(n1)CCC(NC(=O)c1ccc(S(C)(=O)=O)o1)C2` (stereo not given), -6.92%. For the molecule `Cn1cc(C2CCCN2Cc2csc(C3CCCC3)n2)cn1` (stereo not given), the cytotoxicity at 10 µM came to 8.3%. In the case of `Clc1ccccc1-c1nnc(CNCCn2cccn2)o1` it was 1.4%; in that of `Cc1cc(CN(C)C(=O)c2ccc(OC(C)C)nc2)no1`, -15.3%; in that of `COc1ccc(C(=O)N2CCC(Nc3ccc(C)nn3)CC2)cc1`, -8.51%.

With `COCc1nc(C(=O)N2CCCC2c2cccs2)cs1` (stereo not given), the cytotoxicity at 10 µM is -5.16%. For `CCc1nnc2n1CCN(C(=O)c1cc(Br)c[nH]1)C2`, the cytotoxicity at 10 µM was -7.93%. As for `CCc1nc(C2CCCN(C(=O)c3cn(C)nc3C)C2)no1` (stereo not given), the cytotoxicity at 10 µM is -14.5%. Regarding `Cn1ccc(CN2CCC(NC(=O)Cc3ccccc3)CC2)cc1=O`, the cytotoxicity at 10 µM was -9.75%. For `O=C1CCC(C(=O)NCc2nn(-c3ccccc3)c3c2CCC3)CN1` (stereo not given), the cytotoxicity at 10 µM was -10.1%. In the case of `O=C(NCc1nn(-c2ccccc2)c2c1CCC2)N1CCSCC1` it was -4.89%; in that of `Cc1cc(CN2CCC(c3ccnn3CCO)CC2)no1`, -11.2%; in that of `O=C(NCCN1CCOCC1)c1n[nH]c(=O)c2ccccc12`, 0.376%. In the case of `CC(O)CN1CCN(C(=O)c2ccc(Cn3cccn3)cc2)CC1` (stereo not given) it was -1.45%; in that of `O=C(O)c1ccc(S(=O)(=O)Nc2ccc(Cl)c(F)c2)c(F)c1`, -14.3%; in that of `CCN1CCC(NC(=O)CN2CCc3c(ncn3C)C2)CC1`, 1.85%. The same measure for `CCN(Cc1ccc2c(c1)OCCO2)C(=O)NCc1cc[nH]n1`: 1.54%; for `CCc1nc(CN2CCCN(C(=O)CCSC)CC2)cs1`: -5.41%. For `Cc1noc([C@@H]2C[C@H]3CN(Cc4ccc5c(c4)OCO5)C[C@H]3O2)n1`, the cytotoxicity at 10 µM is -113%. Regarding `CC(C)N1CCc2c(C(=O)N3CCOCC3)nn(C)c2C1`, the cytotoxicity at 10 µM is -105%. For `COc1cccc(C(=O)N2CC[C@@H]3[C@H](CC2)N(C)CCS3(=O)=O)c1`, the cytotoxicity at 10 µM was -129%. In the case of `O=C([C@@H]1C[C@@H]2CCN(c3cccc(F)c3)C[C@H]2O1)N1CCCC1` it was -1.34%; in that of `Cc1nn(C)c(Cl)c1CNCc1cccnc1N1CCOCC1`, -4.17%. The same measure for `CN(C)CCO[C@@H]1CC[C@H]2[C@H]1OCCN2C(=O)c1ccc(F)cc1`: -7.1%; for `CC(C)CN1C[C@H]2CCN(Cc3cccnc3)CC[C@H]2S1(=O)=O`: -1.8%. The same measure for `O=C(NC1CCC1)[C@@H]1CC[C@@H]2[C@@H](CCN2CCc2ccccc2)O1`: -127%.

(Values after ChEMBL document CHEMBL4513216, “Probing the Open Global Health Chemical Diversity Library for Multistage-Active Starting Points for Next-Generation Antimalarials” (ACS Infect Dis, 2020).)
